# Source: PubChem BioAssay (several laboratories)
# Runt-CBFb FRET – blocks binding of human RUNX1 Runt domain to CBFb | Q01196+Q13951 | Cerulean-Runt/Venus-CBFb FRET ratio 530/480, 1 h | inhibition, % at 20 µM | hit rate 0.46% among 220,000 | AID 1496;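 active means inhibition over about 50% at 20 µM in the single-dose screen, limit read from the data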;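 further: 0% = DMSO wells and 100% = excess unlabeled CBFb competitor control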
# Target sequence (Q01196 whole entry, looked up, the tested form may be a part): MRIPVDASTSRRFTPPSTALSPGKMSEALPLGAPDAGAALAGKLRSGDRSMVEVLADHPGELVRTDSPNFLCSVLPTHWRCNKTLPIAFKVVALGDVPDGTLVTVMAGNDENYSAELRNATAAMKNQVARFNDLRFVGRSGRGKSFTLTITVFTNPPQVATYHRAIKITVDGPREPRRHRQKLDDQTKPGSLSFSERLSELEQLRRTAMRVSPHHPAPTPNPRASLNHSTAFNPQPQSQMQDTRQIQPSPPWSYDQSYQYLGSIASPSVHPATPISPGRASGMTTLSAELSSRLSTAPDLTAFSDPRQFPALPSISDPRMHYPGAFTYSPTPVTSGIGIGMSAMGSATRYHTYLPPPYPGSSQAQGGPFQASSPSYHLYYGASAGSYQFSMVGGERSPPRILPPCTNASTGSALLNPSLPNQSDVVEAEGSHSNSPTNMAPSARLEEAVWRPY
# Target sequence (Q13951 whole entry, looked up, the tested form may be a part): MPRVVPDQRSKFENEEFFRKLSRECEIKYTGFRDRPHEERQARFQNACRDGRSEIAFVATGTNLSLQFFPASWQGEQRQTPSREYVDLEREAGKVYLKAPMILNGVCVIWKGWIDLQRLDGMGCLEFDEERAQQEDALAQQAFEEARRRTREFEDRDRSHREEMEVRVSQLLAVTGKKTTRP
#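 Measured by: fluorescence energy transfer, 422 nm excitation, 530/480 nm emission; test system: Cerulean-tagged RUNX1 Runt domain (FRET donor) fusion protein; buffer or medium: Tris pH 7.5 buffer with BSA; compound: one dose, 20 µM compound, 1% DMSO; times: two 1 h room-temperature incubations shielded from light; benchmarks: unlabeled CBFb 5 µM, positive control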
# Runt-SMMHC FRET – inhibitors of human RUNX1 Runt domain binding to CBFb-SMMHC; Q01196+Q13951; Cerulean-Runt/Venus-CBFb-SMMHC FRET ratio 530/480, 1 h; inhibition, % at 20 µM; hit rate 0.74% among 220,000;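 active means mean inhibition across duplicate retests at 20 µM reaching about 50%, limit read from the data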;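 further: 0% = DMSO wells and 100% = wells with excess untagged CBFb-SMMHC; inhibitors lower the FRET ratio by blocking Runt binding to CBFb-SMMHC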
# RanGTP-Impb inh – disruptors of Ran-importin-beta complex formation – biochemical, FRET, CFP-Ran, YFP-importin-beta, homogeneous, primary screen. cell-free CFP-Ran/YFP-importin-beta FRET ratio. inhibition, % (test concentration not listed). hit rate 1.1% among 300,000;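 active means more than half of the replicate wells show a fall in the fluorescence ratio signal beyond about 16%, limit read from the data, passing the limit was not always enough; inconclusive means exactly half of the replicate wells pass the set limit; inactive means fewer than half of replicates pass the limit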;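 further: 0% = DMSO wells and 100% = Ran loaded with GDP instead of GTP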
# KLK7 zymogen act – activators of human kallikrein-7 zymogen; AID 652039; activation, % at 7 µM; purified proKLK7, EDANS-DABCYL substrate fluorescence; 100% is mature enzyme control, 0% vehicle; hit rate 0.9% among 370,000; P49862;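 active means activation above the mean of all tested compounds plus 3 SD, computed per campaign excluding outliers beyond control limits, cut at about 13% in these data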
# Wee1 stabilizer – blocks degradation of human Wee1 kinase. P30291. reporter increase, % at 5 µM. hit rate 1.2% among 220,000. HeLa Luc-Wee1K328M stability, luciferase luminescence; 100% = proteasome inhibitor MG132 effect;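 active means activation above the mean of all tested compounds plus 3 SD, set per screening run, cut at about 8.8% in these data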;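 further: cells exposed to compound for 20 h before luminescence read; 0% = DMSO alone and 100% = MG132 at 30 µM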
# AI-2 QS mod – modulates the Vibrio harveyi AI-2 quorum sensing system. Vibrio harveyi JMH597 AI-2 luminescence/OD600 ratio, 9 h; stronger effect = lower value; strain lacks LuxN and CqsS sensors; 0 = neutral-control median. activity change, % at 7.5 µM. hit rate 0.4% among 300,000. AID 2094; in the data active means activity change below about -75%, passing the limit was not always enough; inconclusive means no clear call, values can overlap the other calls;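 further: luminescence divided by OD600 gain over 9 h not by final OD600 alone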
# proKLK7 act conf – confirmation of human kallikrein-7 zymogen activators; hit rate 68% among 3,200; shares compounds with KLK7 zymogen act; activation, % at 7 µM; AID 686949; purified proKLK7, EDANS-DABCYL substrate fluorescence; scaled: vehicle 0, mature enzyme 100;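 active means activation, as change over the incubation, above the mean of all tested compounds plus 3 SD, cut at about 13% in these data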
# EDANS-DABCYL int – optically interferes with EDANS-DABCYL signal, flagging KLK7 hits. activation, % at 7 µM. hit rate 80% among 3,200. shares compounds with KLK7 zymogen act. EDANS-DABCYL substrate fluorescence interference, no enzyme, 4 h; solvent 0%, active enzyme control 100%;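 active means activation above the all-compound mean plus 3 SD, ignoring values outside control-based bounds, cut at about 4.8% in these data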;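 further: value is the 4 h activation minus the activation read at time zero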
# K7 EDANS ctr – EDANS fluorescence interference in dose response, no enzyme; shares compounds with KLK7 zymogen act; EC50, µM; EDANS-DABCYL peptide fluorescence interference; AID 720493; hit rate 20% among 250;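 active means compounds that raise the fluorescence signal in this interference counterscreen, with EC50 at or below 10 µM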;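 further: intact quenched peptide substrate alone read at 355 nm excitation and 520 nm emission; signal is fluorescence gain from T0 to T4 after four hours at room temperature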
# Starred values were filed as active, the others as inactive; i = inactive; ? = inconclusive; / = not tested or not shown. Only some compounds are listed: those with a hit (about 2.9% of all), similar ones and a draw of the others.
SMILES,Runt-CBFb FRET,Runt-SMMHC FRET,RanGTP-Impb inh,KLK7 zymogen act,Wee1 stabilizer,AI-2 QS mod,proKLK7 act conf,EDANS-DABCYL int,others
CC(=O)OCCc1c2ccccc2c(CCCN(C)C)c2ccccc12,/,/,0,16*,/,28,-8,-7,
Cc1cccn2c(=O)c3cc(C(=O)NCc4ccccc4)c(=N)n(CCCN4CCOCC4)c3nc12,/,/,/,18*,/,/,-5,-2,
O=C(Nc1nc2c(s1)CCc1ccccc1-2)c1cccs1,4,5,-1,14*,-1,-2,2,15*,
O=C1Nc2cnc(Cl)nc2Nc2ccc(Cl)cc21,/,/,/,1,/,/,/,/,
COc1ccc2ccccc2c1CN1CCN(c2ncc(Cc3ccccc3)cn2)CC1,/,/,/,0,/,/,/,/,
Cn1c(SCc2nn[nH]n2)nc2c1c(=O)n(Cc1ccccc1Cl)c(=O)n2C,0,-1,3,0,-2,35,/,/,
N#Cc1c(N)n(CCc2ccc(F)cc2)c2nc3ccccc3nc12,93*,77*,44*,32*,-2,25,-48,-68,
O=C1CCC(C(=O)N2CCCCO2)CN1Cc1cccc(F)c1 (configuration not stated),/,/,0,0,/,14,/,/,
CCCC(=O)OC[C@H]1CN(C2CCCC2)S(=O)(=O)c2c(Oc3ccc(F)cc3OC)cccc2O1,/,/,/,1,/,/,/,/,
O=C(NC(CO)(CO)CO)c1coc(=O)c(Br)c1,0,-6,7,41*,3,15,54*,54*,
Cc1ccc(CN2C(=O)c3ccccc3NC2c2ccccn2)cc1 (configuration not stated),-3,1,1,4,-3,28,/,/,
C[C@@H]1C(c2ccccc2)=NN(c2ccccc2)[C@H]1C(=O)N1CCOC1=O,/,/,/,243*,/,/,223*,217*,
CCOC(=O)c1ccc(CNC(=O)Cn2nnc(-c3ccccc3)n2)o1,0,-2,-1,1,-2,26,/,/,
Cc1ccc(S(=O)(=O)NN2C(=O)c3ccccc3NC2(C)C)cc1,1,5,1,49*,-2,14,50*,43*,
COc1ccc(C2CC(c3cccs3)=Nc3ccccc3S2)cc1 (configuration not stated),41,16,11,40*,-1,16,5,3,
CCC(SC1=N/C(=C/c2ccccc2OC)C(=O)N1c1ccccc1)C(=O)Nc1cc(C)on1 (configuration not stated),-6,-4,10,39*,-2,26,-9,-6,
O=C(NC1=N[C@@]2(C=C3CCCCC3n3c(=O)n(-c4ccccc4)c(=O)n32)[C@H](Cc2ccccc2)N1Cc1ccccc1)c1ccccc1 (some centres not stated),/,/,/,0,/,/,/,/,
CCOC(=O)C1=C(COC(=O)c2ccc(Cl)nc2)NC(=O)NC1C (configuration not stated),/,/,/,0,/,/,/,/,
COc1cccc(CN2CC(C(=O)NCCc3cn4cccnc4n3)CCC2=O)c1 (configuration not stated),/,/,/,19*,/,/,19*,14*,K7 EDANS ctr=9.7*
COc1ccc(CNc2nc3ccc(C)cc3s2)c(OC)c1OC,/,/,0,0,/,-11,/,/,
CC(=O)Oc1ccc2c(=O)c(-c3ccccc3)c(C)oc2c1,-1,1,-3,121*,1,7,446*,384*,
CN(C(=O)Nc1ccc(F)cc1)[C@H]1C[C@H]2c3[nH]c4ccccc4c3CCN2C(=O)[C@H]1CO,/,/,/,2,/,/,/,/,
CCC(=O)Oc1ccc2c(c1)OC1(OC(C)=O)OC(C)CC1=C2C (configuration not stated),10,14,1,297*,2,40,610*,615*,
O=C(CSc1nc2ccccc2c(=O)n1CCCN1CCOCC1)NCCc1ccccc1,/,/,/,0,/,/,/,/,
COC(=O)C1=CN(c2cc(C)cc(C)c2)C=C(C(=O)OC)C1c1cccc(F)c1,/,/,4,-2,/,12,/,/,
SMILES,Runt-CBFb FRET,Runt-SMMHC FRET,RanGTP-Impb inh,KLK7 zymogen act,Wee1 stabilizer,AI-2 QS mod,proKLK7 act conf,EDANS-DABCYL int,others
COC(=O)c1ccc2c(C)c(C3(O)CCCCC3)[nH]c2c1,/,/,/,38*,/,/,-80,-82,
CN1CCN(c2c(F)cc3c(=O)c(C(=O)O)cn4c3c2OCN4C)CC1,0,-3,-2,60*,-1,19,21*,30*,
CCOC(=O)CC1(CC(=O)OCC)NC(=O)c2c(C)sc(C(=O)OCC)c2N1,-3,4,1,13*,-1,13,4,4.3*,
CCOC(=O)NN1C(=O)c2ccccc2NC1c1ccc(OC)cc1 (configuration not stated),3,5,-1,36*,0,9,20*,23*,
COc1ccc(C2/C(=C(/O)c3ccc4c(c3)CC(C)O4)C(=O)C(=O)N2Cc2cccnc2)cc1 (configuration not stated),/,/,1,0,/,5,/,/,
Cc1cc(C)n2nc(C(=O)OCC(=O)c3cc(C)n(CC4CCCO4)c3C)nc2n1 (configuration not stated),1,-1,0,0,0,8,/,/,
C=CCn1c(C(C)C)nc2ccccc21,0,-3,2,0,-1,18,/,/,
O=C(Nc1nc2c(s1)CCCC2)c1cccc(S(=O)(=O)N2CCCc3ccccc32)c1,-1,3,-2,-1,-1,12,/,/,
Cc1ccc(-c2cc(C(=O)N3CC(C)OC(C)C3)c3ccccc3n2)o1 (configuration not stated),/,/,-4,46*,/,-2,65*,66*,
CN(CC(=O)Nc1ccccc1Br)C(=O)Cn1[nH]c(=O)c2ccccc2c1=O,/,/,/,0,/,/,/,/,
CCCCNC(=O)Oc1c(Br)cc2sc(=O)oc2c1Br,23,8,/,/,1,/,/,/,
CCN(CC)CCCNC(=O)C1CCN(C(=O)c2oc3cc4sc(N(C)C)nc4cc3c2C)CC1,/,/,2,13*,/,13,12,9.0*,
C[C@]12c3[nH]c4cc(-c5ccco5)ccc4c3CCN1C(=O)[C@@H](CC(=O)NCc1ccco1)C[C@@H]2C(=O)N1CCCCC1,/,/,/,84*,/,/,45*,82*,
